Source: ChEMBL document CHEMBL4342467, “Discovery of a Novel Dual-Target Inhibitor of ERK1 and ERK5 That Induces Regulated Cell Death to Overcome Compensatory Mechanism in Specific Tumor Types” (J Med Chem, 2020)
The source made the active and inactive calls. The rule behind the calls is not given here.

Experiments:
MKN-74 [1] = experiment: Antiproliferative activity against human MKN74 cells assessed as reduction in cell viability measured after 24 hrs; format: functional, cell-based; conditions: MKN-74, 24 h
[2] = Tmax in Sprague-Dawley rat at 1 mg/kg, iv by LC-MS analysis; format: ADME, organism-based; conditions: in vivo
How it was run: (§1)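 Two groups of rats (3 per group) received a single dose, either 1 mg/kg i.v. or 10 mg/kg p.o. Plasma concentrations were followed to derive Tmax, Cmax, T1/2, AUC and F. Data are from triple testing (± standard deviation).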

[3] = target: T1, Mitogen-activated protein kinase; ERK1/ERK2 (Homo sapiens) (UniProt P27361+P28482); experiment: Inhibition of ERK1/2 in human MKN74 cells harboring siRNA assessed as reduction in ERK1/2 phosphorylation at 0.5 uM by immunofluorescence assay; format: cell-based
How it was run: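 MKN-74 cells transfected with ERK1/2-specific or negative-control siRNA for the indicated times, then given 0.5 μM. p-ERK1/2 and p-ERK5 puncta detected by immunocytochemistry.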

[4] = Effect on Ras/Raf/MEK/ERK signaling in human MKN74 cells assessed as change in p38 expression at 0.5 uM measured up to 24 hrs by Western blot analysis; format: cell-based
How it was run: (§2)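 MKN-74 cells exposed to 0.5 μM for 0, 6, 12 and 24 h. Ras, Raf, p-MEK1/2, MEK1/2, p-JNK, JNK, p-p38 and p38 immunoblotted, with GAPDH as loading control.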

MKN-74 [5] = experiment: Antitumor activity against human MKN74 cells xenografted in BALB/c mouse assessed as reduction in tumor volume at 50 mg/kg, po administered once daily for 16 days measured every 3 days during compound dosing; format: functional, organism-based
How it was run: (§3)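 Female nude mice bearing subcutaneous HL-60, MKN-74 or HeLa xenografts, 8 per group. Dosing was vehicle control or 50 mg/kg p.o. once daily for 16 days. Tumor volume followed over time, mean ± SEM.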

Mus musculus [6] = experiment: In vivo inhibition of ERK5 in BALB/c mouse xenografted with human MKN74 cells assessed as reduction in ERK5 phosphorylation at 50 mg/kg, po administered once daily for 16 days measured post-last dose by Western blot analysis; format: functional, organism-based
How it was run: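 Two individual tumors excised from xenograft mice were lysed. ERK1/2, p-ERK1/2, ERK5 and p-ERK5 detected by western blot.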

[7] = Effect on Ras/Raf/MEK/ERK signaling in human MKN74 cells assessed as change in Raf expression at 0.5 uM measured up to 24 hrs by Western blot analysis; format: cell-based; how it was run: as §2
[8] = Cmax in Sprague-Dawley rat at 10 mg/kg, po by LC-MS analysis; format: ADME, organism-based; set-up: dose 10 mg/kg, route oral; conditions: in vivo
How it was run: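 Rats, two groups of 3; single i.v. dose 1 mg/kg or oral dose 10 mg/kg. Plasma concentration-time profiles used to derive T1/2, Tmax, Cmax, AUC0-t, AUC0-∞ and oral bioavailability. Data from triplicate testing, ± standard deviation.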

[9] = target: Mitogen-activated protein kinase 7 (Homo sapiens) (UniProt Q13164); experiment: Inhibition of ERK5 in human MKN74 cells harboring ERK1/2 siRNA assessed as reduction in ERK5 phosphorylation at 0.5 uM by Western blot analysis; format: cell-based
How it was run: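 MKN-74 cells were transfected with ERK1/2-specific siRNA or negative-control siRNA, then exposed to compound. ERK1/2, p-ERK1/2, ERK5 and p-ERK5 were read by immunoblotting, with GAPDH as loading control.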

MKN-74 [10] = experiment: Induction of autophagy in human MKN74 cells harboring ATG5 siRNA assessed as increase in LC3-2 expression at 0.5 uM by Western blot analysis; format: functional, cell-based
How it was run: (§4)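 MKN-74 cells transfected with ATG5 or negative-control siRNA for the indicated times, then 0.5 μM. ATG5, LC3 and p62 immunoblotted, with GAPDH loading control.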

[11] = Effect on Ras/Raf/MEK/ERK signaling in human MKN74 cells assessed as change in Ras expression at 0.5 uM measured up to 24 hrs by Western blot analysis; format: cell-based; how it was run: as §2
[12] = Effect on Ras/Raf/MEK/ERK signaling in human MKN74 cells assessed as change in MEK1/2 expression at 0.5 uM measured up to 24 hrs by Western blot analysis; format: cell-based; how it was run: as §2
HL-60 [13] = experiment: Antitumor activity against human HL60 cells xenografted in BALB/c mouse assessed as reduction in tumor volume at 50 mg/kg, po administered once daily for 16 days measured every 3 days during compound dosing; format: functional, organism-based; how it was run: as §3
HeLa = experiment: Antitumor activity against human HeLa cells xenografted in BALB/c mouse assessed as reduction in tumor volume at 50 mg/kg, po administered once daily for 16 days measured every 3 days during compound dosing; format: functional, organism-based; how it was run: as §3
[14] = Effect on Ras/Raf/MEK/ERK signaling in human MKN74 cells assessed as change in MEK1/2 phosphorylation at S217/221 residue at 0.5 uM measured up to 24 hrs by Western blot analysis; format: cell-based; how it was run: as §2
MKN-74 [15] = experiment: Induction of autophagy in human MKN74 cells assessed as increase in p62 degradation at 0.5 uM measured after 24 hrs in presence of autophagy inhibitor 3-methyladenine by Western blot analysis; format: functional, cell-based
How it was run: (§5)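 MKN-74 cells given 0.5 μM for 24 h with or without 3-MA; LC3 and p62 immunoblotted.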

MKN-74 [16] = experiment: Induction of autophagy in human MKN74 cells assessed as increase in LC3-2 expression at 0.5 uM measured after 24 hrs in presence of autophagy inhibitor 3-methyladenine by Western blot analysis; format: functional, cell-based; how it was run: as §5
MKN-74 [17] = experiment: Induction of autophagy in human MKN74 cells harboring ATG5 siRNA assessed as increase in p62 degradation at 0.5 uM by Western blot analysis; format: functional, cell-based; how it was run: as §4
HL-60 [18] = experiment: Antitumor activity against human HL60 cells xenografted in BALB/c mouse assessed as reduction in tumor weight at 50 mg/kg, po administered once daily for 16 days measured post-last dose; format: functional, organism-based
How it was run: (§6)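 Female nude mice bearing subcutaneous xenografts (8 per group) received vehicle or 50 mg/kg p.o. once daily for 16 days. Excised tumors weighed and compared with control group.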

Mus musculus [19] = experiment: In vivo inhibition of ERK5 in BALB/c mouse xenografted with human MKN74 cells assessed as reduction in phosphorylated ERK5 expression at 50 mg/kg, po administered once daily for 16 days measured post-last dose by immunohistochemical analysis; format: functional, organism-based
How it was run: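 Tumors excised from control and 50 mg/kg p.o.-treated xenograft mice were immunostained for Ki-67, p-ERK1/2 and p-ERK5. Positive-cell percentage quantified and compared with control.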

[20] = target: MAPK3/MAPK7 (Homo sapiens) (UniProt P27361+Q13164); experiment: Inhibition of ERK1/5 in human MKN74 cells assessed as reduction in c-MYC phosphorylation at S62 residue at 0.5 uM measured up to 24 hrs by Western blot analysis; format: cell-based
[21] = target: T1, Mitogen-activated protein kinase; ERK1/ERK2 (Homo sapiens); experiment: Inhibition of ERK1/2 in human MKN74 cells assessed as reduction in RSK phosphorylation at T359/S363 residue at 0.5 uM measured up to 24 hrs by Western blot analysis; format: cell-based
MKN-74 [22] = experiment: Antitumor activity against human MKN74 cells xenografted in BALB/c mouse assessed as reduction in tumor weight at 50 mg/kg, po administered once daily for 16 days measured post-last dose; format: functional, organism-based; how it was run: as §6
HL-60 [23] = experiment: Induction of autophagy in human HL60 cells; format: functional, cell-based
[24] = Oral bioavailability in Sprague-Dawley rat at 10 mg/kg by LC-MS analysis; format: ADME, organism-based; conditions: in vivo; how it was run: as §1

T1 sequence (P27361 whole entry, looked up): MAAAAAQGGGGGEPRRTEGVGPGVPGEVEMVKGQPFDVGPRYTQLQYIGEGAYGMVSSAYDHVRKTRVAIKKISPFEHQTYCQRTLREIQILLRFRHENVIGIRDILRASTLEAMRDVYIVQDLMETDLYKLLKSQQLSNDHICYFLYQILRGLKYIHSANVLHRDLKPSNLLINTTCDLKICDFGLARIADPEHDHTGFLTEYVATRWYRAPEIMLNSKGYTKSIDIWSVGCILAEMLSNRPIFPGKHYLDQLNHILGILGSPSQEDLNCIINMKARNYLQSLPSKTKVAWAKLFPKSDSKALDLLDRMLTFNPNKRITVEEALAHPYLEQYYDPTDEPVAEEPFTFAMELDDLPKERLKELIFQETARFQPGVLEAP
T1 sequence (P28482 whole entry, looked up): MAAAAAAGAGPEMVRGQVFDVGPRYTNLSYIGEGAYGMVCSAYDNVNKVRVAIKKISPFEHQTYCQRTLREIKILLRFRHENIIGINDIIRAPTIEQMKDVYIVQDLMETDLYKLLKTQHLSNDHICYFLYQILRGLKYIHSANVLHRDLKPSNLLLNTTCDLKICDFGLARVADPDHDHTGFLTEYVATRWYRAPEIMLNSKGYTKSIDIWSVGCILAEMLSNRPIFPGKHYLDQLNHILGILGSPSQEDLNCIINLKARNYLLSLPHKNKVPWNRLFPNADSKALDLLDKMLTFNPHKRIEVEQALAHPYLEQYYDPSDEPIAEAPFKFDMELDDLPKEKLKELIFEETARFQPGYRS
Chain of Mitogen-activated protein kinase 7 (Homo sapiens) (Q13164 2-816 limits assumed): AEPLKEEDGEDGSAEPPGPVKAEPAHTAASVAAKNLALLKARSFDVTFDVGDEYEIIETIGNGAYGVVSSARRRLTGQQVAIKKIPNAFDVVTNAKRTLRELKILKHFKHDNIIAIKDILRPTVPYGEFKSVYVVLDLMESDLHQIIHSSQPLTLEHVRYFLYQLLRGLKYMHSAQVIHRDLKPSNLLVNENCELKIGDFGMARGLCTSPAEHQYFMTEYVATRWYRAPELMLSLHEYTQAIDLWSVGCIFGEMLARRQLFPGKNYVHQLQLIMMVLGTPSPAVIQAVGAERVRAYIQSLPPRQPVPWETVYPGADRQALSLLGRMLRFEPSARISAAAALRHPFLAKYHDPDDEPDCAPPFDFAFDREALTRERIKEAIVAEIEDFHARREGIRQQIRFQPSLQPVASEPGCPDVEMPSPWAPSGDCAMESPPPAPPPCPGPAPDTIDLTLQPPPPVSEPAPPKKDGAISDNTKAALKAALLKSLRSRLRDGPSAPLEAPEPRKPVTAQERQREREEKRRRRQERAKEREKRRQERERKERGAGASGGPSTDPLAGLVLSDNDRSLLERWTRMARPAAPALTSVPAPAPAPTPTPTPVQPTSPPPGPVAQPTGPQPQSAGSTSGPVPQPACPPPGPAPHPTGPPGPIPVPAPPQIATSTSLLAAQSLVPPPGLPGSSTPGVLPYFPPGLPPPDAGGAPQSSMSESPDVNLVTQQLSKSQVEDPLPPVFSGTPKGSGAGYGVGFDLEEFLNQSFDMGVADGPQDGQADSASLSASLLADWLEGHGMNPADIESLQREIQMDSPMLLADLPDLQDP
Chain of MAPK3/MAPK7 (Homo sapiens) (P27361 whole entry, looked up): as the sequence (P27361 whole entry, looked up) above
Chain of MAPK3/MAPK7 (Homo sapiens) (Q13164 whole entry, looked up): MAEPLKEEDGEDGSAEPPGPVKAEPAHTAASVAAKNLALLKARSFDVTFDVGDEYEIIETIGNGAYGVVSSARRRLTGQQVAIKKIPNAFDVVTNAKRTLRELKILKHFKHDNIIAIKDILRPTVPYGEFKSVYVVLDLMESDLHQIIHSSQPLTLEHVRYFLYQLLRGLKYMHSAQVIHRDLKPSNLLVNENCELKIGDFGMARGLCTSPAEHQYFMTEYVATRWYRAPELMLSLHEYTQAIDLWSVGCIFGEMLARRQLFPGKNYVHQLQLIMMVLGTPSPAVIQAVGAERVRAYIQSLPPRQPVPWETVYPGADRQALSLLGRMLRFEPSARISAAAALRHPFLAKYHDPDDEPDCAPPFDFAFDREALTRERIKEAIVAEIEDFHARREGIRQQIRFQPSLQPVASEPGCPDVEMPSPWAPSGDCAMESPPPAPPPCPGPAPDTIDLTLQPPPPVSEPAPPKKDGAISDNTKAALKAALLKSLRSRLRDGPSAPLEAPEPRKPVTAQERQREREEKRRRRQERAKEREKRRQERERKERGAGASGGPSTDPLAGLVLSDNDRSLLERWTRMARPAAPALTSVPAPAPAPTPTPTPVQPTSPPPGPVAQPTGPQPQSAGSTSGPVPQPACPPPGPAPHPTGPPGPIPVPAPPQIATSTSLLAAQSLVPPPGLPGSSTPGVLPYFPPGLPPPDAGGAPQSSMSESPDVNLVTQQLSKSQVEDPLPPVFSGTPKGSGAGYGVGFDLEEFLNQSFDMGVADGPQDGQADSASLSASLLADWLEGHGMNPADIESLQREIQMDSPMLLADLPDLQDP

NC(=O)c1c(NC(=O)c2ccccc2Cl)sc2c1CCN(C(=S)Nc1ccccc1Cl)C2
IC50 (MKN-74 [1]): 2550 nM | Tmax [2]: 4.8 min | inhibition [3]: Active | Activity [4]: inactive | Activity (MKN-74 [5]): Active | inhibition (Mus musculus [6]): Active | Activity [7]: inactive | Cmax [8]: 1560 ng/mL | inhibition [9]: Active | Activity (MKN-74 [10]): inactive | Activity [11]: inactive | Activity [12]: inactive | Activity (HL-60 [13]): Active | Activity (HeLa): inactive | Activity [14]: inactive | Activity (MKN-74 [15]): inactive | Activity (MKN-74 [16]): inactive | Activity (MKN-74 [17]): inactive | Activity (HL-60 [18]): Active | inhibition (Mus musculus [19]): Active | inhibition [20]: Active | inhibition [21]: inactive | Activity (MKN-74 [22]): Active | Activity (HL-60 [23]): inactive | bioavailability [24]: 27.6%
